The text below walks through data of ChEMBL document CHEMBL3286335, “Synthesis of 2,3,6-trideoxy sugar triazole hybrids as potential new broad spectrum antimicrobial agents” (Eur J Med Chem, 2014).

Structures are written as SMILES. Values after ≈ are worked out from the molar mass of the structure shown.

Data set [1] has as its system Trichophyton mentagrophytes. As to the kind of experiment: Antimicrobial activity against Trichophyton mentagrophytes after 96 hrs by microbroth dilution method. The data set is classed as functional. The method in brief: (§1)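 Broth microdilution per NCCLS guidelines. Bacteria in Mueller-Hinton broth; fungi in MOPS-buffered RPMI 1640. Test compounds at 50-0.36 µg/mL, standard drugs over 32-0.0018 µg/mL. Inoculum 1-5 × 10^3 cells/mL, 35 °C in a moist chamber. A492 read at 24 h for bacteria, 48 h for C. albicans, 72 h for A. fumigatus, C. neoformans and S. schenckii, 96 h for T. mentagrophytes. MIC taken as 90% growth inhibition relative to growth control.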
For orientation: Dilution methods test growth across graded concentrations, often in twofold steps.

Data set [2] concerns Cryptococcus neoformans. As to the kind of experiment: Antimicrobial activity against Cryptococcus neoformans after 72 hrs by microbroth dilution method. The data set is classed as functional. Summed up:
as §1

Data set [3] has as its system Escherichia coli. Put plainly: Antimicrobial activity against Escherichia coli ATCC 9637 after 24 hrs by microbroth dilution method. Conditions: ATCC 9637, 24 h; call rule not given here. It is filed as functional. The method in brief: as §1
In data set [4] the test system is L929. Put plainly: Cytotoxicity against mouse L929 cells assessed as change in morphology at MIC after 24 hrs using Giemsa staining by phase contrast microscopy. It is filed as cell-based. Conditions: l929, 24 h. The method in brief: (§2)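 Mouse fibroblast L929 cells grown in DMEM with 10% FBS and antibiotic/antimycotic at 37 °C, 5% CO2. Medium switched to serum-free DMEM at 90% confluency, then compounds added (DMSO stocks) for 24 h. Cells fixed, stained with Giemsa for 30 min at 37 °C, washed with PBS, air dried and examined by phase-contrast microscopy.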

The test system of data set [5] is Staphylococcus aureus. Put plainly: Antimicrobial activity against methicillin-resistant Staphylococcus aureus after 24 hrs by microbroth dilution method. The data set is classed as functional. The method in brief:
(§3)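 Microbroth dilution in Mueller Hinton broth, following NCCLS guidelines. Test compounds were run at 50-0.36 µg/mL against an initial inoculum of 1-5 × 10^3 cells/mL. Plates were incubated in a moist chamber at 35 °C, and absorbance at 492 nm was read after 24 h. MIC was taken as 90% growth inhibition relative to the growth control.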

Data set [6] relates to Staphylococcus aureus. Put plainly: Antimicrobial activity against vancomycin-resistant Staphylococcus aureus after 24 hrs by microbroth dilution method. The data set is classed as functional. Summed up:
as §3

Data set [7] relates to L929. As to the kind of experiment: Cytotoxicity against mouse L929 cells assessed as reduction in cell viability after 24 hrs by MTT assay. The data set is classed as cell-based. The note with it: l929, 24 h. Summed up:
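L929 fibroblasts in DMEM with 10% FBS at 37 °C, 5% CO2. Seeded at 1×10^3 cells per well, switched to serum-free DMEM at 90% confluency. Compounds from 1 mg/mL DMSO stocks tested at nine twofold dilutions for 24 h. MTT readout: viability = (A570−A630) sample / (A570−A630) control × 100.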
(In general: Tetrazolium assays rely on reduction of a dye to a coloured formazan, in cell work by metabolically active cells.)

Data set [8] deals with Sporothrix schenckii. As to the kind of experiment: Antimicrobial activity against Sporothrix schenckii after 72 hrs by microbroth dilution method. The data set is classed as functional. Summed up: as §1
The test system of data set [9] is Klebsiella pneumoniae. As to the kind of experiment: Antimicrobial activity against Klebsiella pneumoniae ATCC 27736 after 24 hrs by microbroth dilution method. It is filed as functional. Conditions: ATCC 27736, 24 h. Summed up:
as §1

Data set [10] has as its system Pseudomonas aeruginosa. As to the kind of experiment: Antimicrobial activity against Pseudomonas aeruginosa ATCC BAA-427 after 24 hrs by microbroth dilution method. Conditions: ATCC BAA-427, 24 h. The data set is classed as functional. The method in brief:
as §1

Data set [11] deals with L929. As to the kind of experiment: Cytotoxicity against mouse L929 cells assessed as change in morphology at 50 ug/ml after 24 hrs using Giemsa staining by phase contrast microscopy. The data set is classed as cell-based. Conditions: l929, 24 h. Summed up: as §2
The test system of data set [12] is Aspergillus fumigatus. As to the kind of experiment: Antimicrobial activity against Aspergillus fumigatus after 72 hrs by microbroth dilution method. The data set is classed as functional. Summed up: as §1
For data set [13], the system named is Trichophyton mentagrophytes. Put plainly: Ratio of fluconazole MIC to compound MIC for Trichophyton mentagrophytes after 96 hrs by microbroth dilution method. The data set is classed as functional.
Data set [14] relates to Staphylococcus aureus. As to the kind of experiment: Antimicrobial activity against Staphylococcus aureus ATCC 25923 after 24 hrs by microbroth dilution method. Conditions: ATCC 25923, 24 h. The data set is classed as functional. Summed up: as §1
Data set [15] relates to Trichophyton mentagrophytes. Put plainly: Ratio of miconazole MIC to compound MIC for Trichophyton mentagrophytes after 96 hrs by microbroth dilution method. The data set is classed as functional.
Data set [16] deals with Candida albicans. Put plainly: Antimicrobial activity against Candida albicans after 48 hrs by microbroth dilution method. It is filed as functional. Summed up:
as §1

The test system of data set [17] is Staphylococcus aureus. As to the kind of experiment: Ratio of vancomycin MIC to compound MIC for Staphylococcus aureus ATCC 25923 after 24 hrs by microbroth dilution method. It is filed as functional.
Data set [18] deals with Klebsiella pneumoniae. Put plainly: Ratio of vancomycin MIC to compound MIC for Klebsiella pneumoniae ATCC 27736 after 24 hrs by microbroth dilution method. The data set is classed as functional.
Data set [19] concerns Klebsiella pneumoniae. Put plainly: Ratio of ampicillin MIC to compound MIC for Klebsiella pneumoniae ATCC 27736 after 24 hrs by microbroth dilution method. It is filed as functional.
Data set [20] deals with Klebsiella pneumoniae. As to the kind of experiment: Ratio of methicillin MIC to compound MIC for Klebsiella pneumoniae ATCC 27736 after 24 hrs by microbroth dilution method. It is filed as functional.
Data set [21] deals with Klebsiella pneumoniae. Put plainly: Ratio of gentamycin MIC to compound MIC for Klebsiella pneumoniae ATCC 27736 after 24 hrs by microbroth dilution method. It is filed as functional.
For data set [22], the system named is Staphylococcus aureus. Put plainly: Ratio of ampicillin MIC to compound MIC for Staphylococcus aureus ATCC 25923 after 24 hrs by microbroth dilution method. It is filed as functional.
Data set [23] deals with Candida albicans. As to the kind of experiment: Ratio of miconazole MIC to compound MIC for Candida albicans after 48 hrs by microbroth dilution method. The data set is classed as functional.
Data set [24] concerns Aspergillus fumigatus. As to the kind of experiment: Ratio of clotrimazole MIC to compound MIC for Aspergillus fumigatus after 72 hrs by microbroth dilution method. The data set is classed as functional.
In data set [25] the test system is Aspergillus fumigatus. Put plainly: Ratio of miconazole MIC to compound MIC for Aspergillus fumigatus after 72 hrs by microbroth dilution method. It is filed as functional.

Broadly, the MIC is the least concentration at which growth counts as inhibited. A higher MIC goes with a need for much substance. On to `CCCCO[C@@H]1C=CC(=O)[C@@H](Cn2cc(CCCCl)nn2)O1`, for which the MIC in data set [1] is 0.39 µg/mL (≈ 1.19 µM); in [2], 50 µg/mL (≈ 153 µM); in data set [3], > 50 µg/mL; in data set [5], > 50 µg/mL; in data set [6], > 50 µg/mL; in data set [8], 3.12 µg/mL (≈ 9.52 µM). Moreover, the MIC was > 50 µg/mL in data set [9]; > 50 µg/mL in [10]; > 50 µg/mL in data set [12]; 12.5 µg/mL (≈ 38.1 µM) in data set [14]; 25 µg/mL (≈ 76.3 µM) in data set [16]. Further, the Activity entry is recorded as “Non-toxic” in data set [4], “Dose-dependent effect” in data set [7] and “Toxic” in [11]. The Ratio in data set [13] stood at 40; in [15], 2.

Consider `CCCCCCCCc1cn(C[C@H]2O[C@H](OCCC(C)C)C=CC2=O)nn1`, for which the MIC in [1] was 3.12 µg/mL (≈ 8.26 µM); in [2], > 50 µg/mL; in [3], > 50 µg/mL; in data set [5], 3.12 µg/mL (≈ 8.26 µM); in data set [6] it was 3.12 µg/mL (≈ 8.26 µM); in data set [8], 50 µg/mL (≈ 132 µM). In addition, the minimal inhibitory concentration (MIC) in data set [9] was 0.78 µg/mL (≈ 2.07 µM); in data set [10], > 50 µg/mL; in data set [12] it was > 50 µg/mL; in [14], 0.78 µg/mL (≈ 2.07 µM); in data set [16], > 50 µg/mL. For the same compound, the Ratio came to 16 in [17]; 16 in data set [18]; 16 in data set [19]; 8 in data set [20]; 2 in data set [21]; 16 in [22]. Besides, the values for the Activity entry in data set [4], in [7] and in data set [11] were “Non-toxic”, “Dose-dependent effect” and “Toxic”, respectively.

With `CCCCCCCCc1cn(C[C@H]2O[C@H](OCCCC)C=CC2=O)nn1`, the MIC in [1] is 6.25 µg/mL (≈ 17.2 µM); in data set [2] it was 25 µg/mL (≈ 68.8 µM); in data set [3], > 50 µg/mL; in data set [5] it was > 50 µg/mL; in [6] it was > 50 µg/mL; in data set [8], 25 µg/mL (≈ 68.8 µM). Also, the MIC in data set [9] was > 50 µg/mL; in [10], > 50 µg/mL; in data set [12], > 50 µg/mL; in data set [14], 6.25 µg/mL (≈ 17.2 µM); in data set [16], 6.25 µg/mL (≈ 17.2 µM). For the same compound, the Ratio in data set [23] came out at 4.

Consider `CC(C)CCO[C@@H]1C=CC(=O)[C@@H](Cn2cc(-c3ccc(F)cc3)nn2)O1`, for which the minimum inhibitory concentration (MIC) in [1] is 1.56 µg/mL (≈ 4.34 µM); in data set [2], 50 µg/mL (≈ 139 µM); in [3], > 50 µg/mL; in [5], 3.12 µg/mL (≈ 8.68 µM); in [6], 3.12 µg/mL (≈ 8.68 µM); in [8] it was 6.25 µg/mL (≈ 17.4 µM). The MIC in data set [9] was > 50 µg/mL; in data set [10], > 50 µg/mL; in data set [12] it was 50 µg/mL (≈ 139 µM); in data set [14], 0.78 µg/mL (≈ 2.17 µM); in data set [16] it was 6.25 µg/mL (≈ 17.4 µM). Besides, the Ratio is on record as 16 in data set [17], 4 in [23] and 16 in [22]. The Activity entry in data set [4] is “Non-toxic”; in data set [7], “Dose-dependent effect”; in [11], “Toxic”.

`CC(C)CCO[C@@H]1C=CC(=O)[C@@H](Cn2cc(COCC34CC5CC(CC(C5)C3)C4)nn2)O1`: the Ratio in data set [24] came out at 5; in [18], 16; in [19], 16; in [20], 8; in data set [25], 8; in [21] it was 2. Besides, the MIC was determined as 1.56 µg/mL (≈ 3.52 µM) in data set [1]; 50 µg/mL (≈ 113 µM) in [2]; 50 µg/mL (≈ 113 µM) in data set [3]; 3.12 µg/mL (≈ 7.03 µM) in data set [5]; 3.12 µg/mL (≈ 7.03 µM) in data set [6]; 50 µg/mL (≈ 113 µM) in data set [8]. For the same compound, the MIC is 0.78 µg/mL (≈ 1.76 µM) in [9]; 50 µg/mL (≈ 113 µM) in data set [10]; 1.56 µg/mL (≈ 3.52 µM) in [12]; 1.56 µg/mL (≈ 3.52 µM) in [14]; > 50 µg/mL in data set [16]. Moreover, the Activity result in data set [4] was “Non-toxic”; in data set [7], “Dose-dependent effect”; in data set [11], “Toxic”.

Take `CCCCCCCCc1cnnn1C[C@H]1O[C@H](OCCC(C)C)C=CC1=O`: the MIC in data set [1] is 25 µg/mL (≈ 66.2 µM); in data set [2], 25 µg/mL (≈ 66.2 µM); in data set [3] it was > 50 µg/mL; in data set [5], 12.5 µg/mL (≈ 33.1 µM); in data set [6] it was 12.5 µg/mL (≈ 33.1 µM); in [8], 6.25 µg/mL (≈ 16.6 µM). The MIC in data set [9] is 50 µg/mL (≈ 132 µM); in [10], > 50 µg/mL; in [12] it was > 50 µg/mL; in data set [14], 0.78 µg/mL (≈ 2.07 µM); in data set [16], 50 µg/mL (≈ 132 µM). The Ratio in data set [17] and in data set [22] was 16 in each case. Besides, the figures for the Activity result in [4], in [7] and in data set [11] were “Non-toxic”, “Dose-dependent effect” and “Toxic”, respectively.
